Experimental data from ChEMBL document CHEMBL1933007, “Novel brain penetrant benzofuropiperidine 5-HT₆ receptor antagonists” (Bioorg Med Chem Lett, 2012).
Values belong to the compound of their own block, whether it stands above or below them. Calls of active or inactive are those of the source. No cut-off for these calls is given here.

How the values were obtained:
[1] = target: T1, 5-hydroxytryptamine receptor 6 (Homo sapiens, UniProt P50406); test: Displacement of [3H]LSD from full length human 5HT6 receptor
T1 sequence (P50406 whole entry): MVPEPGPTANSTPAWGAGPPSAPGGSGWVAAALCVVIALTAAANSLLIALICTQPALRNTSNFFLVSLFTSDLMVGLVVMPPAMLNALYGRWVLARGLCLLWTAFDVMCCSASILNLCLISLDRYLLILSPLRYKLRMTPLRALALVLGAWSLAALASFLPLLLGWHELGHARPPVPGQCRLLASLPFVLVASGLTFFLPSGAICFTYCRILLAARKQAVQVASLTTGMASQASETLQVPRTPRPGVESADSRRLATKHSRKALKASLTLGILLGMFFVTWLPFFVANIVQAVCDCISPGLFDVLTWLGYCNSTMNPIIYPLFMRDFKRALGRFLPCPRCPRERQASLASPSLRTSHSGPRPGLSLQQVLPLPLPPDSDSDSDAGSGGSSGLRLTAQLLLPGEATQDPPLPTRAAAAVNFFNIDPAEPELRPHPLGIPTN
Procedure, shortened: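 Radioligand binding with [³H]LSD on membranes from cells expressing full-length human 5-HT6R.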

[2] = target: 5-hydroxytryptamine receptor 6 (Rattus norvegicus, UniProt P31388); test: Displacement of [3H]LSD from full length rat 5HT6 receptor
Chain of 5-hydroxytryptamine receptor 6 (Rattus norvegicus, UniProt P31388) (P31388 whole entry): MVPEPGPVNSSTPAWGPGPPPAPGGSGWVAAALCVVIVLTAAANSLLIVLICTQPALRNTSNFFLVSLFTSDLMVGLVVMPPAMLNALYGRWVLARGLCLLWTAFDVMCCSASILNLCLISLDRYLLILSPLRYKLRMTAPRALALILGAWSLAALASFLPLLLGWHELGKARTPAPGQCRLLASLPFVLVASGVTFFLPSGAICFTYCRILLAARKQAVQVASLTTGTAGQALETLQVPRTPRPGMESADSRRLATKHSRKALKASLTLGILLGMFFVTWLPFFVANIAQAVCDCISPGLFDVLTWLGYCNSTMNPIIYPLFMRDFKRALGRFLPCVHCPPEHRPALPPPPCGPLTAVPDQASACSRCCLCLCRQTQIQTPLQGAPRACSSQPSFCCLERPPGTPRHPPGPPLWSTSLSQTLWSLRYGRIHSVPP
Procedure, shortened: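 Radioligand binding with [³H]LSD on membranes from cells expressing full-length rat 5-HT6R.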

[3] = Dissociation constant, pKa of the compound; type: physicochemical
Procedure, shortened: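 pKa is a calculated value, not a measured one.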

[4] = target: T1, 5-hydroxytryptamine receptor 6; test: Antagonist activity at human recombinant 5-HT6 receptor expressed human astrocytoma cells assessed as inhibition of 5-HT-induced cAMP accumulation after 10 mins preincubation by HTRF assay
[5] = Half life in rat liver microsomes; type: ADME, Microsome
[6] = Half life in dog liver microsomes; type: ADME, Canis lupus familiaris, Microsome
[7] = target: Voltage-gated inwardly rectifying potassium channel KCNH2 (Homo sapiens, UniProt Q12809); test: Inhibition of human ERG by patch express assay
Chain of Voltage-gated inwardly rectifying potassium channel KCNH2 (Q12809 whole entry): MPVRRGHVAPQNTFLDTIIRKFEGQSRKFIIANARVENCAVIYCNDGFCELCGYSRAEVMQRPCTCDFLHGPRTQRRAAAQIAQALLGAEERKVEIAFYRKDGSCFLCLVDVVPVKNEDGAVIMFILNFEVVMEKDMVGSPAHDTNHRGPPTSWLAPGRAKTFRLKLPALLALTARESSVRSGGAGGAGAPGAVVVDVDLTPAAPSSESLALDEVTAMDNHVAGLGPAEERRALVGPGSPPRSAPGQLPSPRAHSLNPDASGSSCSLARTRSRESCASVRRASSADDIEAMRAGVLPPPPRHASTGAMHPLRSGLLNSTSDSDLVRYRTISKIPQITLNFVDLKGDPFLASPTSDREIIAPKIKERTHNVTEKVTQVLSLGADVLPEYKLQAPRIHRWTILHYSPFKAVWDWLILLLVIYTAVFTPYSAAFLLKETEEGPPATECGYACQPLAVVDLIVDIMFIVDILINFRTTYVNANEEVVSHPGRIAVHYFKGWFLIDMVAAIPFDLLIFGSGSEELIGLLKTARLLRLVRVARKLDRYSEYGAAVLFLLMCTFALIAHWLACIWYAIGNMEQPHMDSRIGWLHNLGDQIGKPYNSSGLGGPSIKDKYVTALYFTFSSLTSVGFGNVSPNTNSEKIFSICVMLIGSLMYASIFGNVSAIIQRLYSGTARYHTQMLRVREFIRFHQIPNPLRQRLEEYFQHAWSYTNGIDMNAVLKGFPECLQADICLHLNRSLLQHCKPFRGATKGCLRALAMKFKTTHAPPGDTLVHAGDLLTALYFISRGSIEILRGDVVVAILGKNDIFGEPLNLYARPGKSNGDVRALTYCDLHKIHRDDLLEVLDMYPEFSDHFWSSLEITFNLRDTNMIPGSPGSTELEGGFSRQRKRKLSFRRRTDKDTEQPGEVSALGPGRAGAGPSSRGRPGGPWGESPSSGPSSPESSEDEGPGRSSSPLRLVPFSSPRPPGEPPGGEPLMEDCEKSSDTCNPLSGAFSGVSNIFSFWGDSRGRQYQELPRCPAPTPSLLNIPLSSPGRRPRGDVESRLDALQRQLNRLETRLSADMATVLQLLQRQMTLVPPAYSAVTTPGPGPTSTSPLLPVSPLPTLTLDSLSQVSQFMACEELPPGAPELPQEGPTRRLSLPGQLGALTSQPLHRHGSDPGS

[8] = Half life in human liver microsomes; type: ADME, Microsome
[9] = Half life in rat at 1 mg/kg, iv; type: ADME, organism-based; parameters: dose 1 mg/kg, route intravenous; conditions: in vivo
[10] = Volume of distribution in rat at 1 mg/kg, iv; type: ADME, organism-based; parameters: dose 1 mg/kg, route intravenous; conditions: in vivo
[11] = Plasma clearance in rat at 1 mg/kg, iv; type: ADME, organism-based; parameters: dose 1 mg/kg, route intravenous
[12] = Cmax in rat at 5 mg/kg, po; type: ADME, organism-based; parameters: dose 5 mg/kg, route oral; conditions: in vivo
Rattus norvegicus [13] = test: AUC in rat at 5 mg/kg, po after 6 hrs; type: ADME, organism-based, Plasma; parameters: time < 6 hr, dose 5 mg/kg, route oral; conditions: in vivo
[14] = Oral bioavailability in rat at 5 mg/kg; type: ADME, organism-based; conditions: in vivo
Brain = test: Drug uptake in rat brain at 5 mg/kg, ip after 1 hr; type: ADME, organism-based; parameters: dose 5 mg/kg, route intraperitoneal; conditions: in vivo
Procedure, shortened: (§1)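 Rats dosed intraperitoneally at 5 mg/kg. Brain concentration measured at 1 h and expressed as a brain-to-plasma ratio.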

[15] = Ratio of drug level in brain to plasma in rat at 5 mg/kg, ip; type: ADME, organism-based; parameters: dose 5 mg/kg, route intraperitoneal; conditions: read-out: BPR; procedure, shortened: as §1
Cytochrome P450 1A2 = target: T2, Cytochrome P450 1A2 (Homo sapiens, UniProt P05177); test: Inhibition of CYP1A2; type: ADME
T2 sequence (P05177 whole entry): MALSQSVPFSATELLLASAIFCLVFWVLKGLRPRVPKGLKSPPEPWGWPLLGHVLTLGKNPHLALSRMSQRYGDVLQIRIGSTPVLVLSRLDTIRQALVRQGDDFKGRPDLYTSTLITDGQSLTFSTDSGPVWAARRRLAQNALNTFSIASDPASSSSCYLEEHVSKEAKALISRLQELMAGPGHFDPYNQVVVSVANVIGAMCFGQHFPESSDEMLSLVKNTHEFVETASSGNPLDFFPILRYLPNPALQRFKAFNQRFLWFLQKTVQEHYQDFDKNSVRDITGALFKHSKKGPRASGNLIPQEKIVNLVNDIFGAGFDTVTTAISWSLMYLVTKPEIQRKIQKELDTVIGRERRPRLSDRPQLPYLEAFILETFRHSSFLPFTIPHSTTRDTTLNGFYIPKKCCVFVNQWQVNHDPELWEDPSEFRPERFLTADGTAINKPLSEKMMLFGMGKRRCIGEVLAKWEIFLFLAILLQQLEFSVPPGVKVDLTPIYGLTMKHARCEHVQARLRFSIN

Cytochrome P450 2C19 = Cytochrome P450 2C19 (Homo sapiens, UniProt P33261); test: Inhibition of CYP2C19; type: ADME
Cytochrome P450 2D6 = Cytochrome P450 2D6 (Homo sapiens, UniProt P10635); test: Inhibition of CYP2D6; type: ADME
Cytochrome P450 3A4 = Cytochrome P450 3A4 (Homo sapiens, UniProt P08684); test: Inhibition of CYP3A4; type: ADME
Chain of Cytochrome P450 3A4 (P08684 whole entry): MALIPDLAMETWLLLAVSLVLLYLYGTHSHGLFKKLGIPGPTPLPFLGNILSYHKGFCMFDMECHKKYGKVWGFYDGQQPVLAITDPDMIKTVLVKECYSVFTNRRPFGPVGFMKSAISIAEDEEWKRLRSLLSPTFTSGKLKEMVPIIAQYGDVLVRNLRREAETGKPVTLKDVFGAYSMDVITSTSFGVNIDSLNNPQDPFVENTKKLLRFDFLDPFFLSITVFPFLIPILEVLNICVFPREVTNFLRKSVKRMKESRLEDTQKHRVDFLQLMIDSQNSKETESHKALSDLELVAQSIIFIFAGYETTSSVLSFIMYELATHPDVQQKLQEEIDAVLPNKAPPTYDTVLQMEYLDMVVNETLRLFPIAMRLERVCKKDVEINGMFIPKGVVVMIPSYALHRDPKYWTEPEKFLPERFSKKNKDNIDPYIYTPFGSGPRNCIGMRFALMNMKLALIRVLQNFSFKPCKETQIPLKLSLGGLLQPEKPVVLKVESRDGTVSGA

Cytochrome P450 2C9 = Cytochrome P450 2C9 (Homo sapiens, UniProt P11712); test: Inhibition of CYP2C9; type: ADME
Chain of Cytochrome P450 2C9 (P11712 whole entry): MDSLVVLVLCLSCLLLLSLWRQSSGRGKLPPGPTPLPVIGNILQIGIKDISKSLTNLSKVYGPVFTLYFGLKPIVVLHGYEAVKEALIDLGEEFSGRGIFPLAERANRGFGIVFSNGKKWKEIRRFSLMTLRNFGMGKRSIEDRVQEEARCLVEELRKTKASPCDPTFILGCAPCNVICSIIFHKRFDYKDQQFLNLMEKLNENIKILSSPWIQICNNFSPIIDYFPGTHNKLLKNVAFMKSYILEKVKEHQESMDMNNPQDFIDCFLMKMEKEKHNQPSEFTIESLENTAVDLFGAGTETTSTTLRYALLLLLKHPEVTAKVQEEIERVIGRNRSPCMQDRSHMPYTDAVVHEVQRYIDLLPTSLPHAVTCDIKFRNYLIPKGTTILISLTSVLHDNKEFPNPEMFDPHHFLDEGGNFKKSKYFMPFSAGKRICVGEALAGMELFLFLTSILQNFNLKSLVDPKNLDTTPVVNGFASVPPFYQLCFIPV

L-type calcium channel = L-type calcium channel (Rattus norvegicus, UniProt P22002+P27732+Q02485); test: Inhibition of rat L-type calcium channel at 10 uM
[16] = target: T3, 5-hydroxytryptamine receptor 2B (Homo sapiens, UniProt P41595); test: Antagonist activity at 5HT2B receptor; type: functional
T3 sequence (P41595 whole entry): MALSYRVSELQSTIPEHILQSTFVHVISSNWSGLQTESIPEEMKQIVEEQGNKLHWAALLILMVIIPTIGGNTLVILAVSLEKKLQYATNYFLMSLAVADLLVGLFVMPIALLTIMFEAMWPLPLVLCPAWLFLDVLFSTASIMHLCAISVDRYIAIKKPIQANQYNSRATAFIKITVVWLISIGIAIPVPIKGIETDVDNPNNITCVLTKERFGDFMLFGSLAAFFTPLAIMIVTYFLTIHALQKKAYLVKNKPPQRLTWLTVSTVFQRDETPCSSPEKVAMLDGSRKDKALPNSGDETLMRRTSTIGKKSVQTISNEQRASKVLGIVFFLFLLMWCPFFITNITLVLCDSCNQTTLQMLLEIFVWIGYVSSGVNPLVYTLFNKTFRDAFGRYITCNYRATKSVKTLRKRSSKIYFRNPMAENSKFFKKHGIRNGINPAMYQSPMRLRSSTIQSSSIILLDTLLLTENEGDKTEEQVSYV

Rattus norvegicus [17] = test: Increase of short-term memory in rat social recognition model at 0.1 to 3 mg/kg, ip; type: functional, organism-based
[18] = target: 5-hydroxytryptamine receptor 2A (Homo sapiens) (UniProt P28223); conditions: 10 uM
Chain of 5-hydroxytryptamine receptor 2A (Homo sapiens) (P28223 whole entry): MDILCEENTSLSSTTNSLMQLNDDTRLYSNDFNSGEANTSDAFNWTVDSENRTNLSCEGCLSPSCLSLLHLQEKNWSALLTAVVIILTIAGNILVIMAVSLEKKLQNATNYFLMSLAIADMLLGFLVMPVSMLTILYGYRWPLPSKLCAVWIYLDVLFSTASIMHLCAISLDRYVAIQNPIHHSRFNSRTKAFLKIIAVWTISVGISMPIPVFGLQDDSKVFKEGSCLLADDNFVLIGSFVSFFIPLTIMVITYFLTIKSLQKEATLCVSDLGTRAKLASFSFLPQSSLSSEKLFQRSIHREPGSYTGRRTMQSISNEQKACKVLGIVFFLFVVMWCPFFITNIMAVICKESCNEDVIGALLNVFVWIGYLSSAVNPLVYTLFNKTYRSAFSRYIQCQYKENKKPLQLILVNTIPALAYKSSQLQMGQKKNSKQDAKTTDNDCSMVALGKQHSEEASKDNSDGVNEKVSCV

[19] = target: T3, 5-hydroxytryptamine receptor 2B; conditions: 10 uM
[20] = target: T4, Alpha-2A adrenergic receptor (Homo sapiens) (UniProt P08913); conditions: 10 uM
T4 sequence (whole entry): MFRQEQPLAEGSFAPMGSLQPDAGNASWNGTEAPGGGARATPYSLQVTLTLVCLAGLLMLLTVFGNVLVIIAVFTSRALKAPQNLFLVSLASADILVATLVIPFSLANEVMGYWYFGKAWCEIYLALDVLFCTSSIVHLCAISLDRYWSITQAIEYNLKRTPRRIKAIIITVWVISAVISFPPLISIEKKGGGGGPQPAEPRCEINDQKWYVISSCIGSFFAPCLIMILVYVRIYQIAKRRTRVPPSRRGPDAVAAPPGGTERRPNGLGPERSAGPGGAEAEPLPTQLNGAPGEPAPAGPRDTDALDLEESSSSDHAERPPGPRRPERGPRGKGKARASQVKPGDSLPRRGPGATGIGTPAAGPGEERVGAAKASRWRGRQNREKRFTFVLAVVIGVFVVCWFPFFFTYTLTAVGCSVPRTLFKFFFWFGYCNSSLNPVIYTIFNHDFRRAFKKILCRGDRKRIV

[21] = target: T5, Alpha-2B adrenergic receptor (Homo sapiens) (UniProt P18089); conditions: 10 uM
T5 sequence (whole entry): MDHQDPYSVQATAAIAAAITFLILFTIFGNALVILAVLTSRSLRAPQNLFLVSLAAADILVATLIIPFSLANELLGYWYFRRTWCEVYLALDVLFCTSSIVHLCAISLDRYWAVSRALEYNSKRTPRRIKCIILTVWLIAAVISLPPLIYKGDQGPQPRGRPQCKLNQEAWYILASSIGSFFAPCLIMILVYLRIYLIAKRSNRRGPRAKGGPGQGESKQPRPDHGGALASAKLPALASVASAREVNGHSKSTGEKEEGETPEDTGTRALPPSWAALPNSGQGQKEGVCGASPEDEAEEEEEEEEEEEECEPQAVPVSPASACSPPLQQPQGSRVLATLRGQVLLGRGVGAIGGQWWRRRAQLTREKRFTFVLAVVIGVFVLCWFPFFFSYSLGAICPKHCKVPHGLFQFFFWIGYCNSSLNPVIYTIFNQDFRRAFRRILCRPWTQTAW

[22] = target: D(2) dopamine receptor (Homo sapiens) (UniProt P14416); conditions: 1 uM
Chain of D(2) dopamine receptor (Homo sapiens) (P14416 whole entry): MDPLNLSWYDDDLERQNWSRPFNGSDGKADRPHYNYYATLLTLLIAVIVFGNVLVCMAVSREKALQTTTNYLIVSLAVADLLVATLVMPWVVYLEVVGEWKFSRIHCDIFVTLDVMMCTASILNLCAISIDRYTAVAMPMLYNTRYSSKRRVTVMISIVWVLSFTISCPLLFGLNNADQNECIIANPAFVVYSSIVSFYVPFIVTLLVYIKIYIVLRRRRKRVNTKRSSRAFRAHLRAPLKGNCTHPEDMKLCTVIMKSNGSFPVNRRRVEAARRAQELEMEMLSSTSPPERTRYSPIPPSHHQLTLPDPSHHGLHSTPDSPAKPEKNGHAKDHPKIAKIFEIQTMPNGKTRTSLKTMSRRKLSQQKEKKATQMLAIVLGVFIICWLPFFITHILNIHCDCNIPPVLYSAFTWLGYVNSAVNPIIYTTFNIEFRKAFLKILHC

[23] = target: D(3) dopamine receptor (Homo sapiens) (UniProt P35462); conditions: 10 uM
Chain of D(3) dopamine receptor (Homo sapiens) (P35462 whole entry): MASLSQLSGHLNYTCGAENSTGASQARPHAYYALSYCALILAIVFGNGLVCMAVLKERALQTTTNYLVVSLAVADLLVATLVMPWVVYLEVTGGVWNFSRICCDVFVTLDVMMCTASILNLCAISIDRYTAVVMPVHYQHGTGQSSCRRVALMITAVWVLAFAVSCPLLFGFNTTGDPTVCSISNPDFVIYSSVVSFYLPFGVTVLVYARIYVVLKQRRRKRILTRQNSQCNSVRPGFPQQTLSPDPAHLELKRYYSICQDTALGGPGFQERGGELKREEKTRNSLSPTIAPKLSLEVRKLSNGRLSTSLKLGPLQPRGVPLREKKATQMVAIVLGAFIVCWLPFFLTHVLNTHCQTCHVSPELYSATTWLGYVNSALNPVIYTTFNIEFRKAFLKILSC

Structure (SMILES): O=S(=O)(c1cccc(F)c1)c1ccc2c3c(oc2c1)C1(CCOC1)NCC3 (racemic)
Ki [1]: 22.3 nM | Ki [2]: 132 nM | pKa [3]: 7.5 | IC50 [4]: 32 nM

Structure (SMILES): O=S(=O)(c1cccc(F)c1)c1ccc2c3c(oc2c1)CNCC3
Ki [1]: 1.6 nM | Ki [2]: 6.9 nM | half-life [5]: < 5 min | half-life [6]: 10.3 min | IC50 [4]: 3.6 nM

Structure (SMILES): O=S(=O)(c1ccccc1)c1ccc2oc3c(c2c1)CCNC3
Ki [1]: 46 nM | Ki [2]: 156 nM

Structure (SMILES): COc1cccc(S(=O)(=O)c2ccc3c4c(oc3c2)C(C)(C)NCC4)c1
Ki [1]: 17.5 nM | IC50 [4]: 68.6 nM

Structure (SMILES): O=S(=O)(c1ccc(F)cc1)c1ccc2c3c(oc2c1)CNCC3
Ki [1]: 22 nM

Structure (SMILES): O=S(=O)(c1cccc(F)c1)c1ccc2c3c(oc2c1)C1(CCCOC1)NCC3 (stereo in doubt; 2) [listing 1 of 2 here]
Ki [2]: 16.9 nM | IC50 [7]: 12000 nM | half-life [5]: 25 min | half-life [6]: > 40 min | half-life [8]: 30 min | half-life [9]: 84 min | Vd [10]: 4 L/kg | clearance [11]: 32 mL/min/kg | Cmax [12]: 210 ng/mL | AUC (Rattus norvegicus [13]): 974 ng·h/mL | bioavailability [14]: 36% | Drug uptake (Brain): 1660 nmol/g | Kp [15]: 2 | IC50 (Cytochrome P450 1A2): > 30000 nM | IC50 (Cytochrome P450 2C19): > 30000 nM | IC50 (Cytochrome P450 2D6): > 30000 nM | IC50 (Cytochrome P450 3A4): > 30000 nM | IC50 (Cytochrome P450 2C9): 1900 nM | inhibition at 10 µM (L-type calcium channel): > 50% | IC50 [16]: 1500 nM

Structure (SMILES): O=S(=O)(c1cccc(F)c1)c1ccc2c3c(oc2c1)C1(CCCOC1)NCC3 (stereo in doubt; 2) [listing 2 of 2 here]
Activity (Rattus norvegicus [17]): Active | inhibition [18]: > 50% | inhibition [19]: > 50% | inhibition [20]: > 50% | inhibition [21]: > 50% | inhibition [22]: > 50% | inhibition [23]: > 50%

Structure (SMILES): CC1(C)NCCc2c1oc1cc(S(=O)(=O)c3cccc(F)c3)ccc21
Ki [1]: 2.9 nM | Ki [2]: 19 nM | half-life [5]: 16 min | half-life [6]: 32 min | half-life [8]: > 40 min | half-life [9]: 54 min | Vd [10]: 5.5 L/kg | clearance [11]: 82 mL/min/kg | Cmax [12]: 35 ng/mL | AUC (Rattus norvegicus [13]): 149 ng·h/mL | bioavailability [14]: 15% | Drug uptake (Brain): 1620 nmol/g | Kp [15]: 7.7 | IC50 [4]: 11.7 nM

Structure (SMILES): O=S(=O)(c1cccc(F)c1)c1ccc2c3c(oc2c1)C1(CCCOC1)NCC3 (racemic)
Ki [2]: 38.3 nM | IC50 [7]: 13600 nM

Structure (SMILES): O=S(=O)(c1cccc(F)c1)c1ccc2c3c(oc2c1)C1(CCCOC1)NCC3 (stereo in doubt; 3)
IC50 [7]: 9600 nM | pKa [3]: 7.5

Further lines, with some results ahead:

Ki [1]: 18 nM | Ki [2]: 113 nM | pKa [3]: 7.5
Structure (SMILES): COCC1(C)NCCc2c1oc1cc(S(=O)(=O)c3cccc(F)c3)ccc21 (stereo unspecified)

Ki [2]: 183 nM | pKa [3]: 6.2
Structure (SMILES): CC1(C(F)F)NCCc2c1oc1cc(S(=O)(=O)c3cccc(F)c3)ccc21 (stereo unspecified)

Ki [1]: 139 nM | pKa [3]: 5.7
Structure (SMILES): CC1(C(F)(F)F)NCCc2c1oc1cc(S(=O)(=O)c3cccc(F)c3)ccc21 (stereo unspecified)

Ki [1]: 7.7 nM | Ki [2]: 41 nM | IC50 [4]: 34 nM
Structure (SMILES): CC1(C)NCCc2c1oc1cc(S(=O)(=O)c3ccccc3)ccc21

Ki [1]: 2.7 nM | Ki [2]: 9.8 nM | IC50 [4]: 8.5 nM
Structure (SMILES): O=S(=O)(c1ccccc1)c1ccc2c3c(oc2c1)CNCC3

Ki [1]: 5.6 nM | Ki [2]: 34 nM | IC50 [4]: 21 nM
Structure (SMILES): COc1cccc(S(=O)(=O)c2ccc3c4c(oc3c2)CNCC4)c1

Ki [1]: 2.1 nM | Ki [2]: 14 nM | pKa [3]: 7.4 | half-life [5]: 25 min | half-life [6]: > 40 min | half-life [8]: 19 min | half-life [9]: 54 min | Vd [10]: 1.4 L/kg | clearance [11]: 17 mL/min/kg | Cmax [12]: 84 ng/mL | AUC (Rattus norvegicus [13]): 368 ng·h/mL | bioavailability [14]: 6% | Drug uptake (Brain): 979 nmol/g | Kp [15]: 3.3 | IC50 [4]: 6.8 nM
Structure (SMILES): O=S(=O)(c1cccc(F)c1)c1ccc2c3c(oc2c1)C1(CCOCC1)NCC3
IC50 [7]: > 30000 nM
